ChEMBL document CHEMBL4368933, “Structure-activity relationship of leucyladenylate sulfamate analogues as leucyl-tRNA synthetase (LRS)-targeting inhibitors of Mammalian target of rapamycin complex 1 (mTORC1)” (Bioorg Med Chem, 2019)
pIC50: −log10 of the molar value. Active and inactive are the calls of the source. No cut-off for these calls is given here.

Experiments:
[1] = biological target: Leucine--tRNA ligase, cytoplasmic (Homo sapiens) (UniProt Q9P2J5); assay: Inhibition of Leucyl-tRNA synthetase-mediated mTORC1 signaling activation in human HEK293 cells assessed as reduction in leucine-induced S6K phosphorylation at 200 uM preincubated for 50 mins followed by leucine-stimulation and measured after 10 mins by Western blot analysis; assay type: cell-based
Chain of Leucine--tRNA ligase, cytoplasmic (Homo sapiens) (Q9P2J5 whole entry, looked up): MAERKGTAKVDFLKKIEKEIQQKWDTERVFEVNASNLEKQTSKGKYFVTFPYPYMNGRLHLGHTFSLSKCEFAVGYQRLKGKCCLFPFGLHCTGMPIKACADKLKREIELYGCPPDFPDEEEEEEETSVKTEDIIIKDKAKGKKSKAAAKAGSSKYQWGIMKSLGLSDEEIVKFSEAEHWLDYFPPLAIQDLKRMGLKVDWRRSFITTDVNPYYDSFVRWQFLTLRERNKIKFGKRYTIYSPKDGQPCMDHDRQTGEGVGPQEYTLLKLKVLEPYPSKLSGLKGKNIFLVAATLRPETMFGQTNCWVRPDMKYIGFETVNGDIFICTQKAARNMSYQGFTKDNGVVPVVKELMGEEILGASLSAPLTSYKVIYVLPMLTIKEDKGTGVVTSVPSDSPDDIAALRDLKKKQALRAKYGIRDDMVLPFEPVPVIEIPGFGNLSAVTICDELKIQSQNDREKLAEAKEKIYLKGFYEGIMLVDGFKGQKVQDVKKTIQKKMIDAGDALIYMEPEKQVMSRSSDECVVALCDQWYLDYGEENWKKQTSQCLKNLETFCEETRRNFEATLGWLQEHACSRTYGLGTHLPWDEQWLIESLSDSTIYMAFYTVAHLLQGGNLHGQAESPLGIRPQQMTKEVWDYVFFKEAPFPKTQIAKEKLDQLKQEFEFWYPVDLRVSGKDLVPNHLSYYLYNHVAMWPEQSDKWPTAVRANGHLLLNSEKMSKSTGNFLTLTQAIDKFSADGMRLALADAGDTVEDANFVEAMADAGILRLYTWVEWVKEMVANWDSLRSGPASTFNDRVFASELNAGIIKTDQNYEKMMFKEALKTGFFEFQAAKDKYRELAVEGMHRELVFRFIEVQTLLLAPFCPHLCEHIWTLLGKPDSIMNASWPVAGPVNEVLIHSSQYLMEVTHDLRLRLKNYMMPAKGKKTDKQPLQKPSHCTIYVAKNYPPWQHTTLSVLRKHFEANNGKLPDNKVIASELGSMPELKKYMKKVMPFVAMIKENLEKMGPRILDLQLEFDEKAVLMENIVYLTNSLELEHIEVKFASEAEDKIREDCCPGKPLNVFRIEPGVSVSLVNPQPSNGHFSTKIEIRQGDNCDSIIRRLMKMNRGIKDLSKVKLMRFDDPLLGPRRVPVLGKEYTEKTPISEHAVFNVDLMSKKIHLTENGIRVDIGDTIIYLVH
Outline: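 HEK293 cells pretreated with test agent at a fixed 200 µM, alongside rapamycin (100 nM) and leucinol (800 µM) as references. mTORC1 then activated by adding leucine for 10 min. S6K phosphorylation read by Western blot.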

mTORC2 (Homo sapiens) = mTORC2 (Homo sapiens) (UniProt P42345+Q6R327+Q9BVC4+Q9BPZ7); assay: Inhibition of mTORC2 signaling in human HEK293 cells assessed as reduction in leucine-induced AKT phosphorylation at 200 uM preincubated for 50 mins followed by leucine-stimulation and measured after 10 mins by Western blot analysis; assay type: cell-based
SK-HEP1 = assay: Antiproliferative activity against human SKHEP1 cells after 72 hrs by SRB assay; assay type: functional, cell-based; conditions: SK-HEP1, 72 h
Outline: (§1)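 Colorimetric growth assay with IC50 values derived; etoposide as positive control. Cell lines: A549 (lung cancer), HCT116 (colon cancer), MDA-MB-231 (breast cancer), SK-Hep-1 (liver cancer), SNU638 (stomach cancer), MRC5 (normal lung […]).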

HCT-116 = assay: Antiproliferative activity against human HCT116 cells after 72 hrs by SRB assay; assay type: functional, cell-based; conditions: HCT-116, 72 h; outline: as §1
SNU-638 = assay: Antiproliferative activity against human SNU638 cells after 72 hrs by SRB assay; assay type: functional, cell-based; conditions: SNU-638, 72 h; outline: as §1
MDA-MB-231 = assay: Antiproliferative activity against human MDA-MB-231 cells after 72 hrs by SRB assay; assay type: functional, cell-based; conditions: MDA-MB-231, 72 h; outline: as §1
MRC5 = assay: Antiproliferative activity against human MRC5 cells after 72 hrs by SRB assay; assay type: cell-based; conditions: MRC5, 72 h; outline: as §1
A549 = assay: Antiproliferative activity against human A549 cells after 72 hrs by SRB assay; assay type: functional, cell-based; conditions: A549, 72 h; outline: as §1

SMILES	inhibition [1]	further results
CC(C)C[C@@H](O)C(=O)NS(=O)(=O)OC[C@H]1O[C@@H](n2cnc3c(N)ncnc32)[C@H](O)[C@@H]1O	Active	–
CC(C)[C@H](O)[C@@H](O)C(=O)NS(=O)(=O)OC[C@H]1O[C@@H](n2cnc3c(N)ncnc32)C[C@@H]1O	inactive	–
CC(C)(C)c1cc(C(=O)NS(=O)(=O)OC[C@H]2O[C@@H](n3cnc4c(N)ncnc43)[C@H](O)[C@@H]2O)[nH]n1	Active	–
CC(C)c1cc(C(=O)NS(=O)(=O)OC[C@H]2O[C@@H](n3cnc4c(N)ncnc43)[C@H](O)[C@@H]2O)[nH]n1	inactive	–
Nc1ncnc2c1ncn2[C@@H]1O[C@H](COS(=O)(=O)NC(=O)[C@@H](O)[C@H](O)C2CC2)[C@@H](O)[C@H]1O	inactive	–
CC(C)C[C@H](O)C(=O)NS(=O)(=O)OC[C@@H]1C[C@@H](O)[C@H](n2cnc3c(N)ncnc32)O1	inactive	inhibition (mTORC2 (Homo sapiens)): Active
CC(C)c1cc(C(=O)NS(=O)(=O)OC[C@H]2O[C@@H](n3cnc4c(N)ncnc43)[C@H](O)[C@@H]2O)n(C)n1	Active	–
CC(C)[C@@H](O)[C@H](O)C(=O)NS(=O)(=O)OC[C@H]1O[C@@H](n2cnc3c(N)ncnc32)[C@@H]2OC(=O)N[C@@H]21	inactive	–
COc1cc([C@@H]2c3cc4c(cc3[C@@H](O[C@@H]3O[C@@H]5CO[C@@H](C)O[C@H]5[C@H](O)[C@H]3O)[C@H]3COC(=O)[C@H]23)OCO4)cc(OC)c1O [ETOPOSIDE]	–	pIC50 (SK-HEP1): 6.39; pIC50 (HCT-116): 5.91; pIC50 (SNU-638): 6.47; pIC50 (MDA-MB-231): 5.47; pIC50 (MRC5): 4.90; pIC50 (A549): 6.33
CC(C)C[C@H](S)C(=O)NS(=O)(=O)OC[C@H]1O[C@@H](n2cnc3c(=O)[nH]cnc32)[C@H](O)[C@@H]1O	inactive	–
CC(C)C[C@H](N)C(=O)NS(=O)(=O)OC[C@H]1O[C@@H](n2cnc3c(N)ncnc32)C[C@@H]1O	inactive	–
CO[C@H](C(=O)NS(=O)(=O)OC[C@H]1O[C@@H](n2cnc3c(N)nc(Cl)nc32)[C@H](O)[C@@H]1O)[C@H](O)C(C)C	inactive	–
CN[C@@H](CC(C)C)C(=O)NS(=O)(=O)OC[C@H]1O[C@@H](n2cnc3c(N)ncnc32)[C@H](O)[C@@H]1O	inactive	–
CC(C)C[C@H](O)C(=O)NS(=O)(=O)OC[C@H]1O[C@@H](n2cnc3c(=O)[nH]cnc32)[C@H](O)[C@@H]1O	Active	pIC50 (SK-HEP1): < 4.70; pIC50 (HCT-116): < 4.70; pIC50 (SNU-638): < 4.70; pIC50 (MDA-MB-231): < 4.70; pIC50 (MRC5): < 4.70; pIC50 (A549): < 4.70
CC(C)[C@@H](O)[C@H](O)C(=O)NS(=O)(=O)OC[C@H]1O[C@@H](n2cnc3c(=O)[nH]cnc32)[C@H](O)[C@@H]1O	Active	pIC50 (SK-HEP1): < 4.70; pIC50 (HCT-116): < 4.70; pIC50 (SNU-638): < 4.70; pIC50 (MDA-MB-231): < 4.70; pIC50 (MRC5): < 4.70; pIC50 (A549): < 4.70
CNc1ncnc2c1ncn2[C@@H]1O[C@H](COS(=O)(=O)NC(=O)[C@H](CC(C)C)OC)[C@@H](O)[C@H]1O	inactive	inhibition (mTORC2 (Homo sapiens)): Active
CO[C@H](C(=O)NS(=O)(=O)OC[C@H]1O[C@@H](n2cnc3c(N)nc(Cl)nc32)[C@H](O)[C@@H]1O)[C@H](OC)C(C)C	Active	pIC50 (SK-HEP1): < 4.70; pIC50 (HCT-116): < 4.70; pIC50 (SNU-638): < 4.70; pIC50 (MDA-MB-231): < 4.70; pIC50 (MRC5): < 4.70; pIC50 (A549): < 4.70
CC(C)C[C@H](N)CO	Active	–
CC(C)C[C@H](O)C(=O)NS(=O)(=O)OC[C@H]1O[C@@H](n2cnc3c(N)ncnc32)C[C@@H]1O	inactive	inhibition (mTORC2 (Homo sapiens)): Active
CO[C@H](C(=O)NS(=O)(=O)OC[C@H]1O[C@@H](n2cnc3c(N)ncnc32)C[C@@H]1O)[C@H](OC)C(C)C	inactive	–

SMILES	inhibition [1]	further results
CC(C)c1cc(C(=O)NS(=O)(=O)OC[C@H]2O[C@@H](n3cnc4c(N)nc(I)nc43)[C@H](O)[C@@H]2O)n(C)n1	Active	–
CC(C)C[C@H](O)C(=O)NS(=O)(=O)OC[C@H]1O[C@@H](n2cnc3c(N)ncnc32)[C@@H](O)[C@@H]1O	Active	–
CC(C)c1cc(C(=O)NS(=O)(=O)OC[C@H]2O[C@@H](n3cnc4c(N)nc(I)nc43)[C@H](O)[C@@H]2O)[nH]n1	inactive	–
CC(C)C[C@@H](O)C(=O)NS(=O)(=O)OC[C@H]1O[C@@H](n2cnc3c(=O)[nH]cnc32)[C@H](O)[C@@H]1O	inactive	–
CC(C)C[C@H](S)C(=O)NS(=O)(=O)OC[C@H]1O[C@@H](n2cnc3c(N)ncnc32)[C@H](O)[C@@H]1O	Active	–
CNc1ncnc2c1ncn2[C@@H]1O[C@H](COS(=O)(=O)NC(=O)[C@@H](Cl)CC(C)C)[C@@H](O)[C@H]1O	inactive	–
Nc1ncnc2c1ncn2[C@@H]1O[C@H](COS(=O)(=O)NC(=O)c2cc(C3CC3)n[nH]2)[C@@H](O)[C@H]1O	inactive	–
Nc1nc(I)nc2c1ncn2[C@@H]1O[C@H](COS(=O)(=O)NC(=O)[C@@H](O)[C@H](O)C2CC2)[C@@H](O)[C@H]1O	Active	pIC50 (SK-HEP1): 5.23; pIC50 (HCT-116): 5.14; pIC50 (SNU-638): 5.32; pIC50 (MDA-MB-231): 4.78; pIC50 (MRC5): < 4.70; pIC50 (A549): 5.32
CC(C)C[C@H](O)C(=O)NS(=O)(=O)OC[C@H]1O[C@@H](n2cnc3c(N)nc(Cl)nc32)[C@H](O)[C@@H]1O	inactive	–
CC(C)[C@@H](O)[C@H](O)C(=O)NS(=O)(=O)OC[C@H]1O[C@@H](n2cnc3c(N)ncnc32)[C@@H](O)[C@@H]1O	inactive	–
CC(C)C[C@H](N)C(=O)NS(=O)(=O)OC[C@H]1O[C@@H](n2cnc3c(N)ncnc32)[C@H](O)[C@@H]1N	inactive	–
CO[C@H](C(=O)NS(=O)(=O)OC[C@H]1O[C@@H](n2cnc3c(N)ncnc32)[C@H](O)[C@@H]1O)[C@H](OC)C(C)C	inactive	–
CC(C)C[C@H](Cl)C(=O)NS(=O)(=O)OC[C@H]1O[C@@H](n2cnc3c(N)ncnc32)[C@H](O)[C@@H]1O	inactive	–
O=C(NS(=O)(=O)OC[C@H]1O[C@@H](n2cnc3c(=O)[nH]cnc32)[C@H](O)[C@@H]1O)[C@@H](O)[C@H](O)C1CC1	inactive	–
CC(C)C[C@H](O)C(=O)NS(=O)(=O)OC[C@H]1O[C@@H](n2cnc3c(N)nc(I)nc32)[C@H](O)[C@@H]1O	Active	–
CC(C)C[C@H](Cl)C(=O)NS(=O)(=O)OC[C@H]1O[C@@H](n2cnc3c(N)nc(Cl)nc32)[C@H](O)[C@@H]1O	Active	pIC50 (SK-HEP1): 5.23; pIC50 (HCT-116): 5.12; pIC50 (SNU-638): 5.26; pIC50 (MDA-MB-231): 5.11; pIC50 (MRC5): < 4.70; pIC50 (A549): 5.20
CO[C@H](C(=O)NS(=O)(=O)OC[C@H]1O[C@@H](n2cnc3c(N)ncnc32)C[C@@H]1O)[C@H](O)C(C)C	inactive	–
Nc1ncnc2c1ncn2[C@@H]1O[C@H](COS(=O)(=O)NC(=O)[C@@H](O)[C@H](O)C2CC2)[C@H]2NC(=O)O[C@H]21	Active	–
CC(C)/C=C/C(=O)NS(=O)(=O)OC[C@H]1O[C@@H](n2cnc3c(N)ncnc32)[C@H](O)[C@@H]1O	Active	–
CO[C@H](C(=O)NS(=O)(=O)OC[C@H]1O[C@@H](n2cnc3c(N)ncnc32)[C@H](O)[C@@H]1O)[C@H](O)C(C)C	inactive	–
